Experimental data: ChEMBL document CHEMBL1687745 (Antimicrob Agents Chemother, 2009)
In brackets after ≈: the same amount, converted by molar mass. Activity calls are given as the source filed them. The calls are words filed in the database; no cut-off is given here.

Legend:
Yersinia pestis = assay: Antimicrobial activity against Yersinia pestis by broth microdilution method; format: functional
Enterococcus faecium = assay: Antimicrobial activity against vancomycin-resistant Enterococcus faecium B42762 by broth microdilution method; format: functional
Enterococcus faecalis [1] = assay: Antimicrobial activity against vancomycin-resistant Enterococcus faecalis ATCC 51575 by broth microdilution method; format: functional
Escherichia coli = assay: Antimicrobial activity against Escherichia coli J53 clinical isolate by broth microdilution method; format: functional
Brevibacillus brevis = assay: Antimicrobial activity against Bacillus brevis clinical isolate by broth microdilution method; format: functional
Outline: (§1)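 Broth microdilution. Log-phase cultures (5 × 10^5 CFU/ml) seeded in 96-well plates with compound from 0 to 20 µM or 1% DMSO control. Incubated at 37°C for 16 to 20 h. Growth read as absorbance at 600 nm.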

Burkholderia mallei = assay: Antimicrobial activity against Burkholderia mallei ATCC 23344 by broth microdilution method; format: functional
Burkholderia cepacia = assay: Antimicrobial activity against Burkholderia cepacia clinical isolate by broth microdilution method; format: functional; outline: as §1
Bacillus pumilus = assay: Antimicrobial activity against Bacillus pumilus clinical isolate by broth microdilution method; format: functional; outline: as §1
Klebsiella pneumoniae = assay: Antimicrobial activity against Klebsiella pneumoniae 5657 by broth microdilution method; format: functional; outline: as §1
Enterococcus faecalis [2] = assay: Antimicrobial activity against Enterococcus faecalis 29212 clinical isolate by broth microdilution method; format: functional
Bacillus anthracis [3] = assay: Antimicrobial activity against Bacillus anthracis Sterne spores by broth microdilution method; format: functional
Bacillus anthracis [4] = assay: Antimicrobial activity against Bacillus anthracis Sterne vegetative cells by broth microdilution method; format: functional
Bacillus anthracis [5] = assay: Antimicrobial activity against Bacillus anthracis Ames by broth microdilution method in presence of 10% fetal calf serum; format: functional
Staphylococcus aureus [6] = assay: Antimicrobial activity against Staphylococcus aureus ATCC 25923 by broth microdilution method; format: functional; outline: as §1
Staphylococcus aureus [7] = assay: Antimicrobial activity against methicillin-resistant Staphylococcus aureus 1094 by broth microdilution method; format: functional
Bacillus subtilis [8] = assay: Antimicrobial activity against Bacillus subtilis clinical isolate by broth microdilution method; format: functional
[9] = system: Mycolicibacterium smegmatis; assay: Antimicrobial activity against Mycobacterium smegmatis 19420 by broth microdilution method; format: functional; outline: as §1
[10] = system: Burkholderia pseudomallei; assay: Antimicrobial activity against Burkholderia pseudomallei DD503 by broth microdilution method; format: functional
Bacillus anthracis [11] = assay: microbe, parasite or virus in culture; conditions: Ames
Bacillus anthracis [12] = assay: Antimicrobial activity against Bacillus anthracis Vollum clinical isolate by broth microdilution method; format: functional
Bacillus anthracis [13] = assay: Protection against Bacillus anthracis Sterne spores induced cell death in mouse J774A1 cells assessed as live viable cells at 10 uM by Sytox green dye staining assay relative to untreated control; format: functional, J774.A1
Bacillus subtilis [14] = assay: Inhibition of DNA synthesis in Bacillus subtilis BD54 at 5 X MIC by [3H]thymidine incorporation assay; format: functional, organism-based
Outline: (§2)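 Precursors were [methyl-3H]thymidine (DNA), [5-3H]uridine (RNA), L-[4,5-3H]leucine (protein) and N-acetyl-D-[1-3H]glucosamine (cell wall). Samples taken over time, precipitated with equal volume of ice-cold 20% TCA, filtered on glass fibre, and counted. cpm plotted against time.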

[15] = system: Burkholderia thailandensis; assay: Antimicrobial activity against Burkholderia thailandensis by broth microdilution method; format: functional
Bacillus anthracis [16] = assay: Inhibition of spore germination in Bacillus anthracis Sterne spores at MIC after 4 hrs; format: functional, organism-based
Staphylococcus aureus [17] = assay: Antimicrobial activity against Staphylococcus aureus by broth microdilution method; format: functional; outline: as §1
Enterococcus faecalis [18] = assay: Antimicrobial activity against Enterococcus faecalis clinical isolate by broth microdilution method; format: functional; outline: as §1
Bacillus anthracis [19] = assay: Protection against Bacillus anthracis Sterne spores induced cell death in mouse J774A1 cells assessed as dead cells at 10 uM by Sytox green dye staining assay relative to untreated control; format: functional, J774.A1
Pseudomonas aeruginosa = assay: Antimicrobial activity against Pseudomonas aeruginosa PAO1 by broth microdilution method; format: functional; outline: as §1
[20] = Cytotoxicity against human HeLa cells after 3 days by MTS assay in presence of 10% fetal calf serum; format: cell-based
Bacillus licheniformis = assay: Antimicrobial activity against Bacillus licheniformis clinical isolate by broth microdilution method; format: functional
Staphylococcus aureus [21] = assay: Antimicrobial activity against methicillin-resistant Staphylococcus aureus clinical isolate by broth microdilution method; format: functional
Bacillus subtilis [22] = assay: Inhibition of cell wall synthesis in Bacillus subtilis BD54 at 5 X MIC by N-acetyl-D-[1-3H] glucosamine incorporation assay; format: functional; outline: as §2
Priestia megaterium = assay: Antimicrobial activity against Bacillus megaterium clinical isolate by broth microdilution method; format: functional
Bacillus subtilis [23] = assay: Inhibition of RNA synthesis in Bacillus subtilis BD54 at 5 X MIC by [5-3H]uridine incorporation assay; format: functional; outline: as §2
[24] = system: Mycolicibacterium smegmatis; assay: Antimicrobial activity against Mycobacterium smegmatis 35798 by broth microdilution method; format: functional; outline: as §1
Bacillus anthracis [25] = assay: microbe, parasite or virus in culture; conditions: Ames; remark: listed apart in the source
[26] = system: Mycolicibacterium smegmatis; assay: Antimicrobial activity against Mycobacterium smegmatis 700009 by broth microdilution method; format: functional; outline: as §1
Bacillus subtilis [27] = assay: Inhibition of protein synthesis in Bacillus subtilis BD54 at 5 X MIC by L-[4,5-3H]leucine incorporation assay; format: functional, organism-based; outline: as §2
Bacillus anthracis [28] = assay: Inhibition of spore outgrowth in Bacillus anthracis Sterne spores assessed as reduction in bacterial CFU count at 0.1 ug/ml after 4 hrs relative to untreated control; format: functional, organism-based

## c1cc2cc(-c3ccc4cc(-c5ccc6oc(C7=NCCN7)cc6c5)[nH]c4c3)[nH]c2cc1C1=NCCN1
Yersinia pestis
  MIC: 9.7 µg/mL (≈ 20 µM)
Enterococcus faecium
  MIC: 0.1 µg/mL (≈ 0.206 µM)
Enterococcus faecalis [1]
  MIC: 0.1 µg/mL (≈ 0.206 µM)
Escherichia coli
  MIC: 1.4 µg/mL (≈ 2.89 µM)
Brevibacillus brevis
  MIC: 0.2 µg/mL (≈ 0.413 µM)
Burkholderia mallei
  MIC: > 9.7 µg/mL
Burkholderia cepacia
  MIC: 22 µg/mL (≈ 45.4 µM)
Bacillus pumilus
  MIC: 0.4 µg/mL (≈ 0.825 µM)
Klebsiella pneumoniae
  MIC: 16 µg/mL (≈ 33 µM)
Enterococcus faecalis [2]
  MIC: 0.1 µg/mL (≈ 0.206 µM)
Bacillus anthracis [3]
  MIC: 0.4 µg/mL (≈ 0.825 µM)
Bacillus anthracis [4]
  MIC: 0.7 µg/mL (≈ 1.44 µM)
Bacillus anthracis [5]
  MIC: 1.4 µg/mL
Staphylococcus aureus [6]
  MIC: 0.3 µg/mL (≈ 0.619 µM)
Staphylococcus aureus [7]
  MIC: 0.5 µg/mL (≈ 1.03 µM)
Bacillus subtilis [8]
  MIC: 0.4 µg/mL (≈ 0.825 µM)
[9]
  MIC: 0.1 µg/mL (≈ 0.206 µM)
[10]
  MIC: > 9.7 µg/mL
Bacillus anthracis [11]
  MBC: 1.2 µg/mL (≈ 2.48 µM)
  MIC: 0.2 µg/mL (≈ 0.413 µM)
Bacillus anthracis [12]
  MBC: 0.4 µg/mL (≈ 0.825 µM)
  MIC: 0.4 µg/mL (≈ 0.825 µM)
Bacillus anthracis [13]
  Activity: 75%
Bacillus subtilis [14]
  inhibition: Active
[15]
  MIC: 2.8 µg/mL (≈ 5.78 µM)
Bacillus anthracis [16]
  inhibition: inactive
Staphylococcus aureus [17]
  MIC: 0.7 µg/mL (≈ 1.44 µM)
Enterococcus faecalis [18]
  MIC: 0.7 µg/mL (≈ 1.44 µM)
Bacillus anthracis [19]
  Activity: 24%
Pseudomonas aeruginosa
  MIC: > 80 µg/mL
[20]
  CC50 at 72 h: 17 µg/mL
Bacillus licheniformis
  MIC: 1.4 µg/mL (≈ 2.89 µM)
Staphylococcus aureus [21]
  MIC: 2.8 µg/mL (≈ 5.78 µM)
Bacillus subtilis [22]
  inhibition (INH): 40%
Priestia megaterium
  MIC: 0.4 µg/mL (≈ 0.825 µM)
Bacillus subtilis [23]
  inhibition (INH): 40%
[24]
  MIC: < 0.1 µg/mL
Bacillus anthracis [25]
  MBC: 2.8 µg/mL (≈ 5.78 µM)
  MIC: 1.4 µg/mL (≈ 2.89 µM)
[26]
  MIC: < 0.1 µg/mL

## O=C(O)c1cn(C2CC2)c2cc(N3CCNCC3)c(F)cc2c1=O [CIPROFLOXACIN]
Enterococcus faecium
  MIC: 20 µg/mL (≈ 60.4 µM)
Enterococcus faecalis [1]
  MIC: 0.6 µg/mL (≈ 1.81 µM)
Klebsiella pneumoniae
  MIC: 0.2 µg/mL (≈ 0.604 µM)
Staphylococcus aureus [6]
  MIC: 0.3 µg/mL (≈ 0.905 µM)
Staphylococcus aureus [7]
  MIC: 5 µg/mL (≈ 15.1 µM)
[9]
  MIC: 0.1 µg/mL (≈ 0.302 µM)
Bacillus subtilis [27]
  inhibition: Active
Bacillus subtilis [14]
  inhibition: Active
Bacillus anthracis [28]
  inhibition: Active
Pseudomonas aeruginosa
  MIC: 0.1 µg/mL (≈ 0.302 µM)
Bacillus subtilis [22]
  inhibition: Active
Bacillus subtilis [23]
  inhibition: Active
[24]
  MIC: 0.2 µg/mL (≈ 0.604 µM)
[26]
  MIC: 0.4 µg/mL (≈ 1.21 µM)
